Calls of active or inactive are those of the source. The rule behind the calls is not given here.
How the values were obtained:
Mus musculus [1] = test: Inhibition of amphetamine-induced hyperlocomotion in Albino Swiss mouse at 0.1 ED50, ip administered 60 mins prior to test measured for 30 mins by photoresistor actometer analysis; format: functional
Method in brief: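 Single male Albino Swiss mice; compound i.p. 60 min and amphetamine 5 mg/kg s.c. 30 min before test. Photoresistor actometers (circular cage, two light beams) counted beam crossings over 30 min; mean ± SEM, Dunnett's test vs control.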

Mus musculus [2] = test: Inhibition of 5-HTP-induced head twitch response in Albino Swiss mouse at 0.1 ED50, ip administered 60 mins before 5-HTP injection relative to untreated control; format: functional
Method in brief: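 Male Albino Swiss mice given compound i.p. (0.1 ED50, 0.5% methylcellulose) 60 min before the test; L-5-HTP 230 mg/kg i.p. injected immediately before. Head twitches counted; mean ± SEM, Dunnett's test vs control.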

Mus musculus [3] = test: Increase in body temperature in Albino Swiss mouse at 0.1 ED50, ip administered 60 mins before test measured 30 to 180 mins post dose; format: functional, organism-based
Method in brief: (§1)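 Normothermic male Albino Swiss mice; rectal temperature by thermistor thermometer. Baseline taken as mean of readings at 60 and 30 min before dosing; i.p. dose (0.1 ED50, 0.5% methylcellulose vehicle) then readings at 30, 60, 90, 120 min (to 180 min for some). Change = final minus initial; Bonferroni post hoc test.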

Mus musculus [4] = test: Toxicity in Albino Swiss mouse assessed as inhibition of spontaneous locomotor activity at 0.1 ED50, ip administered 60 mins before test measured for 30 mins by photoresistor actometer analysis; format: organism-based; details: in vivo, 0.5 h
Method in brief: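 Spontaneous locomotion of single male Albino Swiss mice recorded in two-beam photoresistor actometers as beam crossings for 30 min, beginning 60 min after i.p. compound (suspension in 0.5% methylcellulose).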

Mus musculus [5] = test: Neurotoxicity in Albino Swiss mouse assessed as induction of myorelaxation at 0.0125 to 0.1 ED50, ip after 60 mins by chimney test; format: toxicity, organism-based; details: in vivo, 1 h
[6] = target: T1, 5-hydroxytryptamine receptor 2C (Rattus norvegicus, UniProt P08909); test: Displacement of [3H]mesulergine from 5HT2C receptor in Sprague-Dawley rat brain cortex incubated for 15 mins
T1 sequence (P08909 whole entry): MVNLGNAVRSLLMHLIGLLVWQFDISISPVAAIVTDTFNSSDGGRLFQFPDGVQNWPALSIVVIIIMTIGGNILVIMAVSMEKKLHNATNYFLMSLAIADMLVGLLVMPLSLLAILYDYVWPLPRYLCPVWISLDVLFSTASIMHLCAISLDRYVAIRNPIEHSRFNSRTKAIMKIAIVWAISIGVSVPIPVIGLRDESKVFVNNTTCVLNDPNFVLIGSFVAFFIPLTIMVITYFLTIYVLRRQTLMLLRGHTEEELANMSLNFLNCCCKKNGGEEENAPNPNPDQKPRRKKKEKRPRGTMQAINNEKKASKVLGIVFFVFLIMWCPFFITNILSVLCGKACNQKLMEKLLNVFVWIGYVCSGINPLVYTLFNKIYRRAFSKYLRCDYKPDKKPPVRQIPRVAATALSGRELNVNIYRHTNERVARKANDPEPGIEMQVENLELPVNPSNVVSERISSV
Method in brief: (§2)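 Rat frontal cortex homogenized in 50 mM Tris-HCl, 0.5 mM EDTA, 10 mM MgCl2, pH 7.4, washed, resuspended with 0.1% ascorbate and pargyline. Triplicates: 5-HT2A used 0.4 nM [3H]ketanserin, cinanserin for nonspecific binding; 5-HT2C used 1 nM [3H]mesulergine, mianserin nonspecific, 100 nM spiperone added. 15 min at 37 C, glass-fiber filtration.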

Mus musculus [7] = test: Inhibition of (+/-)DOI-induced head twitch response in Albino Swiss mouse at 28.6 mg/kg, ip administered 60 mins before (+/-)DOI injection measured for 20 mins relative to untreated control; format: functional
Method in brief: (§3)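 Male Albino Swiss mice; compounds suspended in 0.5% methylcellulose, injected i.p. 60 min before (±)DOI 2.5 mg/kg i.p.; head twitches counted over 20 min. Mean ± SEM, percent reduction versus DOI-treated group; one-way ANOVA with Bonferroni post hoc test.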

[8] = target: 5-hydroxytryptamine receptor 2A (Rattus norvegicus, UniProt P14842); test: Displacement of [3H]ketanserin from 5HT2A receptor in Sprague-Dawley rat brain cortex incubated for 15 mins; method in brief: as §2
Mus musculus [9] = test: Inhibition of (+/-)DOI-induced head twitch response in ip dosed Albino Swiss mouse administered 60 mins before (+/-)DOI injection measured for 20 mins; format: functional, organism-based; method in brief: as §3
Mus musculus [10] = test: Neurotoxicity in Albino Swiss mouse assessed as induction of myorelaxation at 0.0125 to 0.1 ED50, ip after 60 mins by rotarod test; format: toxicity, organism-based; details: in vivo, 1 h
Mus musculus [11] = test: Neurotoxicity in Albino Swiss mouse assessed as impairment in motor coordination at 0.0125 to 0.1 ED50, ip after 60 mins by rotarod test; format: toxicity, organism-based; details: in vivo, 1 h
Mus musculus [12] = test: Anticonvulsant activity in Albino Swiss mouse assessed as protection against pentetrazol-induced clonic seizure at 0.1 ED50, ip administered 60 mins prior to test relative to untreated control; format: functional
Method in brief: (§4)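 Male Albino Swiss mice (18-30 g); compound given i.p. as suspension in 0.5% methylcellulose 60 min before test; pentylenetetrazole 110 mg/kg s.c. Scored as number of mice with clonic seizures, tonic convulsions and deaths per animals tested; Fisher's exact test vs solvent control.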

Mus musculus [13] = test: Toxicity in ip dosed Albino Swiss mouse assessed as loss of righting reflex administered 60 mins before test measured up to 48 hrs; format: organism-based; details: in vivo
Method in brief: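 Acute toxicity in male Albino Swiss mice by Litchfield-Wilcoxon method: ED50 for loss of righting reflex after i.p. dosing, observed at 15, 30, 60, 180 min and 24, 48 h.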

Mus musculus [14] = test: Neurotoxicity in Albino Swiss mouse assessed as impairment in motor coordination at 0.0125 to 0.1 ED50, ip after 60 mins by chimney test; format: toxicity, organism-based; details: in vivo, 1 h
Mus musculus [15] = test: Increase in body temperature in Albino Swiss mouse at 0.1 ED50, ip administered 60 mins before test measured 30 to 90 mins post dose; format: functional, organism-based; method in brief: as §1
Mus musculus [16] = test: Inhibition of 5-HTP-induced head twitch response in ddY mouse at >=1 mg/kg, po administered 1 hr before 5-HTP injection measured after 30 mins relative to untreated control; format: functional
Mus musculus [17] = test: Inhibition of (+/-)DOI-induced head twitch response in Albino Swiss mouse at 5 mg/kg, ip administered 60 mins before (+/-)DOI injection measured for 20 mins relative to untreated control; format: functional; method in brief: as §3
Mus musculus [18] = test: Antinociceptive activity in Albino Swiss mouse assessed as inhibition of acetic acid-induced writhing response at 0.1 ED50, ip administered 60 mins prior to test measured for 10 mins; format: functional, organism-based
Method in brief: (§5)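 Male Albino Swiss mice, i.p. dosing in 0.5% methylcellulose 60 min beforehand; 0.6% acetic acid injected i.p., writhing episodes counted for 10 min beginning 5 min after acid. Mean ± SEM; one-way ANOVA with Dunnett's test vs control.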

Mus musculus [19] = test: Antinociceptive activity in Albino Swiss mouse assessed as inhibition of acetic acid-induced writhing response at 0.025 to 0.05 ED50, ip administered 60 mins prior to test measured for 10 mins; format: functional, organism-based; method in brief: as §5
Mus musculus [20] = test: Effect on body temperature in Albino Swiss mouse at 0.1 ED50, ip administered 60 mins before test measured 30 to 180 mins post dose; format: functional, organism-based; method in brief: as §1
Mus musculus [21] = test: Antinociceptive activity in Albino Swiss mouse assessed as inhibition of acetic acid-induced writhing response at 0.05 ED50, ip administered 60 mins prior to test measured for 10 mins in presence of opioid receptor antagonist naloxone; format: functional, organism-based
Mus musculus [22] = test: Protection against pentetrazol-induced mortality in Albino Swiss mouse at 0.1 ED50, ip administered 60 mins prior to test relative to untreated control; format: functional
Method in brief: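 Male Albino Swiss mice (18–30 g). Compound given i.p. as suspension in 0.5% methylcellulose (10 mL/kg), 60 min before test; controls got vehicle. Dose expressed as fraction of ED50 (loss of righting reflex within 48 h). Convulsions induced by pentylenetetrazole 110 mg/kg s.c.; dead animals counted per group (n=10; control n=16). Significance vs control by Fisher's exact test.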

Mus musculus [23] = test: Anticonvulsant activity in Albino Swiss mouse assessed as protection against pentetrazol-induced tonic seizure at 0.1 ED50, ip administered 60 mins prior to test relative to untreated control; format: functional; method in brief: as §4
Mus musculus [24] = test: Inhibition of (+/-)DOI-induced head twitch response in Albino Swiss mouse at 73.1 mg/kg, ip administered 60 mins before (+/-)DOI injection measured for 20 mins relative to untreated control; format: functional; method in brief: as §3
Mus musculus [25] = test: Inhibition of (+/-)DOI-induced head twitch response in Albino Swiss mouse at 36.55 mg/kg, ip administered 60 mins before (+/-)DOI injection measured for 20 mins relative to untreated control; format: functional; method in brief: as §3
Mus musculus [26] = test: Anticonvulsant activity in Albino Swiss mouse assessed as protection against pentetrazol-induced clonic seizure at 0.05 ED50, ip administered 60 mins prior to test relative to untreated control; format: functional, organism-based; method in brief: as §4

Sequence of 5-hydroxytryptamine receptor 2A (P14842 whole entry): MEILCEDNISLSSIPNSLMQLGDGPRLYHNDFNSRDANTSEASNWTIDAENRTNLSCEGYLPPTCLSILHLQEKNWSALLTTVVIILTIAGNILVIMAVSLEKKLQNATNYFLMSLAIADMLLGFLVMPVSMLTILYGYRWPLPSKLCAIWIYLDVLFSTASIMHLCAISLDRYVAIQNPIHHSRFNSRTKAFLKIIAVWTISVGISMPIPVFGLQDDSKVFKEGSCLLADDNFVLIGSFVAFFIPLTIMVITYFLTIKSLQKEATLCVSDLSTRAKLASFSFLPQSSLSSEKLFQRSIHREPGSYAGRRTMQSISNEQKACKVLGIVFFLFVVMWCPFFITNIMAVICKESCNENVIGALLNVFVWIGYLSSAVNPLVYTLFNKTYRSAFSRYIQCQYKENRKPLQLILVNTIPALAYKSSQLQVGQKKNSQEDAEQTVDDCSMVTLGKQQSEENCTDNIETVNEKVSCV

For `Fc1ccc(NC(=S)Nc2cccc(C(F)(F)F)c2)cc1Cl`, the “inhibition (INH)” value (Mus musculus [1]) was 47.3%, the inhibition (Mus musculus [2]) was “inactive” and the Activity (Mus musculus [3]) was “Active”. For the same compound, the Activity (Mus musculus [4]) was “Non-toxic”, the Activity (Mus musculus [5]) was “Non-toxic” and the Ki [6] was over 10 µM. For the same compound, the inhibition in vivo at 28.6 mg/kg (Mus musculus [7]) was 51.6%, the Ki [8] was 0.043 nM and the inhibition (Mus musculus [9]) was “Dose-dependent effect”. For the same compound, the Activity (Mus musculus [10]) was “Non-toxic”, the Activity (Mus musculus [11]) was “Non-toxic” and the Activity (Mus musculus [12]) was “inactive”. The ED50 (Mus musculus [13]) was 286.2 mg/kg and the Activity (Mus musculus [14]) was “Non-toxic”.
`O=C(NC(=S)Nc1ccc(Cl)c([N+](=O)[O-])c1)c1ccccc1` was tested, and the Activity (Mus musculus [4]) was “Non-toxic”, the Ki [6] was over 10 µM and the Ki [8] was over 10000 nM.
`COc1ccc(NC(=S)Nc2cccc(C(F)(F)F)c2)cc1` was tested, and the inhibition (Mus musculus [1]) was “Active”, the inhibition (Mus musculus [2]) was “inactive” and the Activity (Mus musculus [4]) was “Non-toxic”. For the same compound, the Activity (Mus musculus [15]) was “Active”, the Activity (Mus musculus [5]) was “Non-toxic” and the Ki [6] was over 10 µM. The Ki [8] was over 10000 nM, the Activity (Mus musculus [10]) was “Non-toxic” and the Activity (Mus musculus [11]) was “Non-toxic”. For the same compound, the Activity (Mus musculus [12]) was “inactive”, the ED50 (Mus musculus [13]) was 771.4 mg/kg and the Activity (Mus musculus [14]) was “Non-toxic”.
With `O=C(c1ccc(F)cc1)C1CCN(CCn2c(=O)[nH]c3ccccc3c2=O)CC1` [KETANSERIN] the “inhibition (INH)” value (Mus musculus [16]) was over 80% and the inhibition in vivo at 5 mg/kg (Mus musculus [17]) was 100%.
In the case of `FC(F)(F)c1cccc(NC(S)=NCc2ccccc2)c1`, the inhibition (Mus musculus [1]) is reported as “Active”, the “inhibition (INH)” value (Mus musculus [2]) is reported as 73.3% and the inhibition (Mus musculus [18]) is reported as “Active”. The inhibition (Mus musculus [19]) was “Active”, the Activity (Mus musculus [20]) was “inactive” and the inhibition (Mus musculus [21]) was “Active”. For the same compound, the Activity (Mus musculus [4]) was “Non-toxic”, the Activity (Mus musculus [5]) was “Non-toxic” and the Activity (Mus musculus [22]) was “Active”. It also gave a Ki [6] of over 10 µM, an Activity (Mus musculus [23]) of 46.66% and an inhibition in vivo at 73.1 mg/kg (Mus musculus [24]) of 72.2%. For the same compound, the Ki [8] was 0.6 nM, the inhibition (Mus musculus [9]) was “Dose-dependent effect” and the inhibition in vivo at 36.55 mg/kg (Mus musculus [25]) was 69.4%. For the same compound, the Activity (Mus musculus [10]) was “Non-toxic”, the Activity (Mus musculus [11]) was “Non-toxic” and the Activity (Mus musculus [12]) was 40%. The ED50 (Mus musculus [13]) was 731.3 mg/kg and the Activity (Mus musculus [14]) was “Non-toxic”.
For `FC(F)(F)c1cccc(NC(=S)NCCc2ccccc2)c1`, the “inhibition (INH)” value (Mus musculus [1]) was 42.48%, the inhibition (Mus musculus [2]) was “inactive” and the Activity (Mus musculus [26]) was “inactive”. For the same compound, the inhibition (Mus musculus [18]) was “Active”, the inhibition (Mus musculus [19]) was “Active” and the Activity (Mus musculus [20]) was “inactive”. The inhibition (Mus musculus [21]) was “Active”, the Activity (Mus musculus [4]) was “Non-toxic” and the Activity (Mus musculus [5]) was “Non-toxic”. The Activity (Mus musculus [22]) was 48.33%, the Ki [6] was over 10 µM and the Activity (Mus musculus [23]) was 46.66%. The Ki [8] was over 10000 nM, the Activity (Mus musculus [10]) was “Non-toxic” and the Activity (Mus musculus [11]) was “Non-toxic”. The ED50 (Mus musculus [13]) was 709.6 mg/kg and the Activity (Mus musculus [14]) was “Non-toxic”.

— ChEMBL document CHEMBL3797076, “5-HT2 receptor affinity, docking studies and pharmacological evaluation of a series of 1,3-disubstituted thiourea derivatives” (Eur J Med Chem, 2016)
